Results: ChEMBL document CHEMBL4024754, “Development of Potent, Protease-Resistant Agonists of the Parathyroid Hormone Receptor with Broad β Residue Distribution” (J Med Chem, 2017)
Active and inactive are the calls of the source. No cut-off for these calls is given here. Numbered stars: 1 amine (or outer) side, 2 acyl side, 3 side chain; on linkers, the order of the positions; unused ones are H or OH. Square brackets hold non-standard residues; d marks the D form. Peptide text beside a SMILES is read from it. * marks the point of attachment. NH(1S,2S-2-CONH2-cPent) = NC(=O)[C@H]1CCC[C@@H]1N*; ACPC(1S,2S) = N[C@H]1CCC[C@@H]1C(=O)*; X1 = O=C([C@H]1CCC[C@@H]1N[*:1])[*:2]; X2 = O=C([C@H]1CNC[C@@H]1N[*:1])[*:2]; hArg = N=C(N)NCCCC[C@H](N)C(=O)O; Aib = CC(C)(N)C(=O)O

Key:
[1] = molecular target: T1, Parathyroid hormone/parathyroid hormone-related peptide receptor (Homo sapiens, UniProt Q03431); experiment: Agonist activity at human PTH1 receptor expressed in human GP2.3 cells assessed as induction of cAMP after 12 to 20 mins by luciferase reporter gene assay; type: functional, cell-based; conditions: read-out: EC50
T1 sequence (Q03431 whole entry): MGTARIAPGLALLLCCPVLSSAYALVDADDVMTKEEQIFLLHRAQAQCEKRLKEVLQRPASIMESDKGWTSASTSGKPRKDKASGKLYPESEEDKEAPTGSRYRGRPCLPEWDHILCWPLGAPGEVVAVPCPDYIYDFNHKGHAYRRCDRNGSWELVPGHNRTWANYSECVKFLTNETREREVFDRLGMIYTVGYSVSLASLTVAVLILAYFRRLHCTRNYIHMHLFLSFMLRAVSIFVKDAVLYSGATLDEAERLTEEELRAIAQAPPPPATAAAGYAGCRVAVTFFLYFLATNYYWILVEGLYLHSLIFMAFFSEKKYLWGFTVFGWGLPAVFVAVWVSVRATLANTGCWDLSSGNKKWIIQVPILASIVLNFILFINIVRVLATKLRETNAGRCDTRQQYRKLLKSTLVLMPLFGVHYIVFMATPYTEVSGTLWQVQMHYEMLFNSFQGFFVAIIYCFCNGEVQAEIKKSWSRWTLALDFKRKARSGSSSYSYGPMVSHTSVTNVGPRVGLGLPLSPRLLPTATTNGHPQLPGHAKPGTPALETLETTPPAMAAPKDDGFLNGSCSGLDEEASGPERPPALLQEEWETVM

[2] = molecular target: T2, Parathyroid hormone/parathyroid hormone-related peptide receptor (Homo sapiens) (UniProt Q03431); experiment: Agonist activity at human PTH1 receptor expressed in human GP2.3 cells assessed as induction of cAMP after 12 to 20 mins by luciferase reporter gene assay relative to PTH(1 to 34 residues)-NH2; type: functional, cell-based
T2 sequence (whole entry): T1 sequence (Q03431 whole entry)

[3] = Drug metabolism in Sprague-Dawley rat kidney homogenates assessed as protease-mediated metabolite formation at 12 uM after 4 hrs by MALDI-TOF-MS analysis; type: ADME, tissue-based; conditions: tissue homogenate
In short: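 Perfused female Sprague-Dawley kidney homogenate in 50 mM Tris-HCl pH 7.4, diluted to 2.5 mg protein/mL. Peptide spiked at 50 μg/mL (~12 μM) and incubated at 37 °C. Timed samples quenched with equal volume 1% TFA, centrifuged, dried, reconstituted in 0.1% formic acid, mixed with DHB matrix. Fragments identified by MALDI-TOF MS.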

[4] = molecular target: T2, Parathyroid hormone/parathyroid hormone-related peptide receptor (Homo sapiens); experiment: Agonist activity at human PTH1 receptor expressed in human GP2.3 cells assessed as induction of cAMP at 12 uM preincubated with Sprague-Dawley rat kidney homogenates for 60 mins followed by compound transfer to GP2.3 cells measured after 12 to 20 mins by luciferase reporter gene assay; type: functional, cell-based
In short: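 Female Sprague-Dawley rat kidney homogenate (50 mM Tris-HCl pH 7.4, 2000g supernatant). 1 mM peptide stock diluted 1:85 (~12 μM), incubated at indicated times. Quenched 1:1 with acetonitrile/TFA solution, diluted to 1000−1 nM, and added 1:10 to GP2.3 cells preincubated 30 min with 0.5 mM D-luciferin. Sigmoidal variable-slope fit. Two replicates.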

pepsin = experiment: Stability in simulated gastric fluid assessed as pig pepsin-mediated proteolysis by measuring half life at 40 uM by RP-HPLC analysis; type: ADME, Sus scrofa; conditions: simulated gastric fluid with pig pepsin
In short: (§1)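 Peptide at 200 μM (from 1 mM stock in 10 mM acetic acid) incubated at 37 °C in fresh SGF (NaCl, porcine pepsin, HCl, pH ~1.2). Quenched by 10× PBS to neutral pH (40 μM). Duplicate reactions. Intact peptide measured by RP-HPLC peak area. For bioactivity, samples diluted into CO2-independent medium and added to luciferin-loaded GP2.3 cells at 100 nM−0.1 nM final.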

[5] = molecular target: T2, Parathyroid hormone/parathyroid hormone-related peptide receptor (Homo sapiens); experiment: Agonist activity at human PTH1 receptor expressed in human GP2.3 cells assessed as induction of cAMP at 0.1 to 100 nM preincubated with SGF for 4 hrs followed by compound transfer to GP2.3 cells by luciferase reporter gene assay; type: functional, cell-based; in short: as §1
[6] = molecular target: T2, Parathyroid hormone/parathyroid hormone-related peptide receptor (Homo sapiens); experiment: Agonist activity at human PTH1 receptor expressed in human GP2.3 cells assessed as induction of cAMP at 0.1 to 100 nM preincubated with SIF for 10 mins followed by compound transfer to GP2.3 cells by luciferase reporter gene assay; type: functional, cell-based
In short: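 Simulated intestinal fluid containing pancreatin, pH 6.8, prepared fresh and kept at 37 °C. Peptide incubated in it as for gastric fluid. Quenched 1:1 with 50% acetonitrile/1% TFA. Quenched samples serially diluted in CO2-independent medium and applied to luciferin-preloaded GP2.3 cells at 100−0.1 nM final. Luminescence read. Two technical replicates.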

Mus musculus [7] = experiment: In vivo induction of excessive bloodstream calcium concentration in CD1 mouse at 20 nmol/kg, sc up to 2 hrs by Ca2+/pH analyzer; type: organism-based
In short: (§2)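 Female CD1 mice (9−12 weeks), n = 5, given 20 nmol/kg subcutaneously in 10 mM citrate/150 mM NaCl/0.05% Tween-80, pH 5.0. Tail vein blood taken before and at times after dosing. Ca2+ measured by Ca2+/pH analyzer. One-way ANOVA with Dunnett's test vs vehicle. Mean ± SEM.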

Mus musculus [8] = experiment: In vivo induction of excessive bloodstream calcium concentration in CD1 mouse at 20 nmol/kg, sc after 2 hrs by Ca2+/pH analyzer; type: organism-based; in short: as §2
Blood = experiment: Drug level in CD1 mouse blood at 20 nmol/kg, sc measured up to 2 hrs; type: ADME, organism-based; conditions: in vivo
In short: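 Female CD1 mice, n = 5, 20 nmol/kg subcutaneously in citrate/NaCl/Tween-80 vehicle, pH 5.0. 2 μL serum from timed bleeds, mixed with CO2-independent medium, added to GP2.3 cells. Luminescence converted to peptide concentration via a standard curve.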

[9] = molecular target: T2, Parathyroid hormone/parathyroid hormone-related peptide receptor (Homo sapiens); experiment: Displacement of [125I]-PTH(1 to 34 residues) from R0 state of human PTHR1 expressed in African green monkey COS7 cell membranes incubated for >1 hr in presence of GTPgammaS by gamma radiation method
[10] = Half life in Sprague-Dawley rat kidney homogenates at 12 uM by HPLC-MS analysis; type: ADME, tissue-based
In short: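 Kidney homogenate (2.5 mg protein/mL, pH 7.4 Tris) spiked with peptide at 50 μg/mL (~12 μM), 37 °C, sampled 0−120 min. […] C18 UHPLC–Orbitrap MS quantified via y32 ion area ratio against calibration standards. Exponential decay fit, mean ± SD of two replicates.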

[11] = molecular target: T2, Parathyroid hormone/parathyroid hormone-related peptide receptor (Homo sapiens); experiment: Agonist activity at human PTH1 receptor expressed in human GP2.3 cells assessed as induction of cAMP at 0.1 to 100 nM preincubated with protease activity quenched SGF up to 4 hrs followed by compound transfer to GP2.3 cells by luciferase reporter gene assay; type: functional, cell-based
In short: (§3)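 Control samples: simulated gastric fluid neutralized with 10× PBS, or intestinal fluid mixed with acetonitrile/TFA quench solution, before adding peptide. Gastric controls held up to 4 h. Then diluted and tested on luciferin-loaded GP2.3 cells at 100−0.1 nM final, alongside freshly prepared peptide.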

[12] = molecular target: T2, Parathyroid hormone/parathyroid hormone-related peptide receptor (Homo sapiens); experiment: Agonist activity at human PTH1 receptor expressed in human GP2.3 cells assessed as induction of cAMP at 0.1 to 100 nM preincubated with protease activity quenched SIF followed by compound transfer to GP2.3 cells by luciferase reporter gene assay; type: functional, cell-based; in short: as §3

## CSCC[C@H](NC(=O)[C@H]1CCC[C@@H]1NC(=O)[C@H](CCC(N)=O)NC(=O)[C@H]1CCC[C@@H]1NC(=O)[C@H](CCC(=O)O)NC(=O)C(C)(C)NC(=O)[C@@H](NC(=O)[C@H]1CCC[C@@H]1N)C(C)C)C(=O)N[C@@H](Cc1cnc[nH]1)C(=O)N[C@@H](CCC(N)=O)C(=O)N[C@@H](CCCCNC(=N)N)C(=O)N[C@@H](C)C(=O)N[C@@H](CCCCN)C(=O)N[C@H]1CCC[C@@H]1C(=O)N[C@@H](CC(C)C)C(=O)N[C@@H](CC(N)=O)C(=O)N[C@@H](CO)C(=O)N[C@H]1CCC[C@@H]1C(=O)N[C@@H](CCCNC(=N)N)C(=O)N[C@@H](CCCNC(=N)N)C(=O)N[C@H](C(=O)N[C@H]1CNC[C@@H]1C(=O)N[C@@H](Cc1c[nH]c2ccccc12)C(=O)N[C@@H](CC(C)C)C(=O)N[C@@H](CCCNC(=N)N)C(=O)N[C@H]1CNC[C@@H]1C(=O)N[C@@H](CCCCN)C(=O)N[C@@H](CC(C)C)C(=O)N[C@@H](CCC(N)=O)C(=O)N[C@H]1CCC[C@@H]1C(=O)N[C@H](C(=O)N[C@@H](Cc1cnc[nH]1)C(=O)N[C@@H](CC(N)=O)C(=O)N[C@H]1CCC[C@@H]1C(N)=O)C(C)C)C(C)C ({ACPC(1S,2S)}-V[Aib]E[X1]Q[X1]MHQ[hArg]AK[X1]LNS[X1]RRV[X2]WLR[X2]KLQ[X1]VHN-{NH(1S,2S-2-CONH2-cPent)})
[1]
  EC50: 0.48 to 0.78 nM
[2]
  fold change (FC): 7.1 to 9.5
[3]
  Drug metabolism: Metabolite_Notdetected
[4]
  Activity: Active
pepsin
  half-life at 40 µM: 4 h
[5]
  Activity: Active
[6]
  Activity: Active
Mus musculus [7]
  Activity: Toxic
Mus musculus [8]
  Activity: Non-Toxic
Blood
  Drug uptake: Not Active
[9]
  inhibition: Active
[10]
  half-life at 12 µM: 0.517 h
[11]
  Activity: Active
[12]
  Activity: Active
